Reference: ChEMBL document CHEMBL3045155, “Design, synthesis, and insecticidal activities of novel monohalovinylated pyrethroids” (2011)
Converted amounts (≈) assume the structure as drawn.

Columns and labels:
Type in all cases: functional
Culex pipiens pallens [1] = experiment: Potency index, ratio of LC50 for cypermethrin to LC50 for test compound against Culex pipiens pallens (mosquito) fourth-instar larvae assessed as insect mortality measured 24 hr post compound exposure by dipping method
Culex pipiens pallens [2] = experiment: Insecticidal activity against Culex pipiens pallens (mosquito) fourth-instar larvae assessed as insect mortality measured 24 hr post compound exposure by dipping method; settings: for LC50: Culex pipiens, 24 h
Mythimna separata = experiment: Insecticidal activity against Mythimna separata (Oriental armyworm) grown on compound pre-treated corn leaves assessed as insect mortality measured 48 hr post compound exposure
Outline: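 Leaves on filter paper in Petri dishes dipped 5 s in test solutions (acetone, diluted with water) and air-dried, then infested with 10 third-instar larvae; concentrations 500.0 down to 0.25 mg L-1; triplicate per concentration; 26 ± 1 °C, 70 ± 10% RH; percentage mortality at 48 h.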

SMILES	RatioLC50 (Culex pipiens pallens [1])	LC95 (Culex pipiens pallens [2]) [µg/mL]	LC50 (Culex pipiens pallens [2]) [µg/mL]	LC50 (Mythimna separata) [µg/mL]
CC1(C)[C@H](/C=C/Cl)[C@H]1CC(=O)OCc1c(F)c(F)cc(F)c1F (relative stereo)	4.3	0.358 (≈ 1.02 µM)	0.249 (≈ 0.71 µM)	–
C=CCC1=C(C)C(COC(=O)C[C@H]2[C@@H](/C=C/Br)C2(C)C)CC1=O (relative stereo)	2.4	0.7054 (≈ 1.85 µM)	0.44 (≈ 1.15 µM)	–
CC1(C)C(C=C(Cl)Cl)C1C(=O)OC(C#N)c1cccc(Oc2ccccc2)c1 (stereo not drawn) [ALPHA-CYPERMETHRIN]	100	0.0286 (≈ 0.0687 µM)	0.0106 (≈ 0.0255 µM)	–
CC1(C)[C@H](C(=O)O[C@H](C#N)c2cccc(Oc3ccccc3)c2)[C@@H]1C=C(Br)Br [DELTAMETHRIN]	883	0.0033 (≈ 0.00653 µM)	0.0012 (≈ 0.00238 µM)	0.149 (≈ 0.294 µM)
